Results taken from ChEMBL document CHEMBL4041526, “Discovery of 2H-Chromen-2-one Derivatives as G Protein-Coupled Receptor-35 Agonists” (J Med Chem, 2017).
Calls of active or inactive are those of the source. No cut-off for these calls is given here.

Columns and labels:
[1] = biological target: T1, G-protein coupled receptor 35 (Homo sapiens, UniProt Q9HC97); test: Agonist activity at GPR35 in human HT-29 cells assessed as induction of cell desensitization to 1 uM zaprinast preincubated for 1 hr followed by zaprinast stimulation measured after 8 minutes by DMR assay; format: cell-based
How it was run: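 Desensitization format in HT-29 cells on resonant waveguide grating biosensor plates, held in HBSS. […] Mean ± sd, two independent measurements, each with four replicates (n=8).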

[2] = biological target: T1, G-protein coupled receptor 35; test: Agonist activity at GPR35 in human HT-29 cells in presence of antagonist ML-145 by DMR assay; format: cell-based
How it was run: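 HT-29 DMR antagonist format: ML-145 was titrated against the coumarin agonist, each agonist given at its EC80–EC100 dose. Cells were kept in HBSS and equilibrated 1 h in the reader. IC50 was calculated from the DMR amplitude at 8 min post-stimulation. Mean ± sd, two independent measurements × four replicates (n=8).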

[3] = biological target: T1, G-protein coupled receptor 35; test: Agonist activity at GPR35 in human HT-29 cells by DMR assay; format: cell-based
How it was run: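 HT-29 cells with endogenous GPR35, grown in McCoy's 5A with 10% FBS at 37 °C/5% CO2, seeded overnight to a confluent monolayer on resonant waveguide grating biosensor plates. Cells were washed, kept in HBSS for 1 h in the reader, and given a 2 min baseline before compound addition. Mean ± sd, two independent runs × four replicates (n=8).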

[4] = biological target: T1, G-protein coupled receptor 35; test: Agonist activity at human GPR35 expressed in CHO-K1 cells after 90 mins by beta-arrestin 2 recruitment assay; format: cell-based
[5] = biological target: T1, G-protein coupled receptor 35; test: Agonist activity at TEV protease cleavage site linked GAL4-VP16-fused GPR35 in human Tango GPR35-bla U2OS cells assessed as induction of TEV protease-tagged beta-arrestin recruitment incubated for 5 hrs by beta-lactamase reporter gene assay
[6] = biological target: T1, G-protein coupled receptor 35; test: Agonist activity at TEV protease cleavage site linked GAL4-VP16-fused GPR35 in human Tango GPR35-bla U2OS cells assessed as induction of TEV protease-tagged beta-arrestin recruitment incubated for 5 hrs by beta-lactamase reporter gene assay relative to zaprinast
[7] = biological target: T1, G-protein coupled receptor 35; test: Agonist activity at human GPR35 expressed in CHO-K1 cells by DMR assay; format: cell-based
[8] = biological target: T2, B2 bradykinin receptor (Homo sapiens) (UniProt P30411); test: Agonist activity at bradykinin B2 receptor in human A549 cells at 1 uM preincubated for 1 hr followed by bradykinin addition by DMR assay; format: cell-based
T2 sequence (whole entry): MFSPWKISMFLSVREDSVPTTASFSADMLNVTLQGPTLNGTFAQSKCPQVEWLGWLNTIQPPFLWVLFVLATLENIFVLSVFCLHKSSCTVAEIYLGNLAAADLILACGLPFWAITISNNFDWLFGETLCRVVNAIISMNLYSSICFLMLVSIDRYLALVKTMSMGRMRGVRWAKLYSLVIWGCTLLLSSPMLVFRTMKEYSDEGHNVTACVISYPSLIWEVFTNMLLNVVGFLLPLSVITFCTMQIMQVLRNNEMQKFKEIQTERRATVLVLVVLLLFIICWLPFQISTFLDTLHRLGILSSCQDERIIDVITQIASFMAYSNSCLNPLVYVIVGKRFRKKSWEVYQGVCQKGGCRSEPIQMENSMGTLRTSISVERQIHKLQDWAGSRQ

[9] = biological target: Hydroxycarboxylic acid receptor 2 (Homo sapiens) (UniProt Q8TDS4); test: Agonist activity at GPR109a receptor in human A431 cells at 1 uM preincubated for 1 hr followed by niacin addition by DMR assay; format: cell-based
[10] = biological target: T3, Type-1 angiotensin II receptor (Homo sapiens) (UniProt P30556); test: Agonist activity at angiotensin AT1 receptor in human A549 cells at 1 uM preincubated for 1 hr followed by angiotensin 2 addition by DMR assay; format: cell-based
T3 sequence (whole entry): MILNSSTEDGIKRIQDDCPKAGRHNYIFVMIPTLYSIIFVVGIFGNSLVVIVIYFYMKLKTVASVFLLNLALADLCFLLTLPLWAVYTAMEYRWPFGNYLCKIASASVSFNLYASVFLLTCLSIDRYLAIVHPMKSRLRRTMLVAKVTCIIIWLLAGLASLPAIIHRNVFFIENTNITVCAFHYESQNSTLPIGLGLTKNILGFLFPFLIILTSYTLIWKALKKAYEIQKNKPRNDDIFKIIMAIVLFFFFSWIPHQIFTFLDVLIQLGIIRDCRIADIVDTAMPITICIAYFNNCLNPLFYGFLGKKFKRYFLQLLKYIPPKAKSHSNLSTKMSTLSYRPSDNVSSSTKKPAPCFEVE

[11] = biological target: Beta-2 adrenergic receptor (Homo sapiens) (UniProt P07550); test: Agonist activity at beta2 adrenergic receptor in human A431 cells at 1 uM preincubated for 1 hr followed by epinephrine addition by DMR assay; format: cell-based
[12] = biological target: Histamine H1 receptor (Homo sapiens) (UniProt P35367); test: Agonist activity at histamine H1 receptor in human A431 cells at 1 uM preincubated for 1 hr followed by histamine addition by DMR assay; format: cell-based
Chain of Histamine H1 receptor (Homo sapiens) (P35367 whole entry): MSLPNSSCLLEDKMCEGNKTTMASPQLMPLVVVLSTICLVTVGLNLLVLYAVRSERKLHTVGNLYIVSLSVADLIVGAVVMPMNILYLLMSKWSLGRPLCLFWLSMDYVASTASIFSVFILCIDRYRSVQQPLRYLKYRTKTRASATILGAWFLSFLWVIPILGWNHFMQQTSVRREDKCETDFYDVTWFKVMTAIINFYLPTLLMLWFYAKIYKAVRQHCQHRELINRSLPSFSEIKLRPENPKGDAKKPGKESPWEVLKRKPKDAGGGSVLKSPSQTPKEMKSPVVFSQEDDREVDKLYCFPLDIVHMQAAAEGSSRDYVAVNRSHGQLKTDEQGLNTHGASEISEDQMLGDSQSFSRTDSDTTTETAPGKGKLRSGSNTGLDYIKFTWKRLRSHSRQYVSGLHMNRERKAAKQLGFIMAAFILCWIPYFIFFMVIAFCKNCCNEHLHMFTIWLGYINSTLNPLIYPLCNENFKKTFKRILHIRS

T1 sequence (Q9HC97 whole entry): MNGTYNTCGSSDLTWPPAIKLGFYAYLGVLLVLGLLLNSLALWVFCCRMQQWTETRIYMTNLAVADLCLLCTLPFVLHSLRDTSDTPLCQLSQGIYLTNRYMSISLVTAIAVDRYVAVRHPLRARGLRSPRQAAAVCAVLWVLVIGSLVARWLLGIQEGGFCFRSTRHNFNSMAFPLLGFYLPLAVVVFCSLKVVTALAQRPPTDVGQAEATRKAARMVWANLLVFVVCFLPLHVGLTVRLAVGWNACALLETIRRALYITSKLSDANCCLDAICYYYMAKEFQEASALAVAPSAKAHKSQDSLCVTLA
Chain of Beta-2 adrenergic receptor (Homo sapiens) (P07550 whole entry, looked up): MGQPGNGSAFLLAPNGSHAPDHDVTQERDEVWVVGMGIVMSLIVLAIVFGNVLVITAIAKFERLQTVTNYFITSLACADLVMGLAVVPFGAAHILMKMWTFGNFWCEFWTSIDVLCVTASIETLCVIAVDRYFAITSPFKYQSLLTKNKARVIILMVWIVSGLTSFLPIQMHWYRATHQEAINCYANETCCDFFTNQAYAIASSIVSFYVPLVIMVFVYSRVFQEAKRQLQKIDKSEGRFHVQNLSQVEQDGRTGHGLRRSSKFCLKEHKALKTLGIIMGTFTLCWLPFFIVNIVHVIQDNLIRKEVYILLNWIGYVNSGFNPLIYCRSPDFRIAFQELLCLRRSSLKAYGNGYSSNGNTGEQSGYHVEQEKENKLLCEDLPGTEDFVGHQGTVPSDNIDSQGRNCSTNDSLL
Chain of Hydroxycarboxylic acid receptor 2 (Homo sapiens) (Q8TDS4 whole entry): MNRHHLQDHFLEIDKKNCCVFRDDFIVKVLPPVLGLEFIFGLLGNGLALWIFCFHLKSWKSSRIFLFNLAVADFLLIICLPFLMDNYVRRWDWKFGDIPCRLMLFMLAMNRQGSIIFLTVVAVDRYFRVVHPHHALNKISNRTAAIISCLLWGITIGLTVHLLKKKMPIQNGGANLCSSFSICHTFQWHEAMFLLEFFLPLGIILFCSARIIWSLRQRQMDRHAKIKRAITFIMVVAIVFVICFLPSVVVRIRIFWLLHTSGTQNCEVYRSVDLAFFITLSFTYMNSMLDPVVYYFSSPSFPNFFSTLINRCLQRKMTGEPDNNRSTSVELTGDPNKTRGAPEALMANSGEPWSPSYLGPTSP

Row | Structure (SMILES) | IC50 [1] | Activity [2] | EC50 ([3]; read-out: EC50) | further results
1 | COc1c(Br)cc2cc(-c3nnn[nH]3)c(=O)oc2c1[N+](=O)[O-] | 2820 nM | inactive | 2660 nM | –
2 | CC(C)c1ccc2oc3nc(N)c(C(=O)O)cc3c(=O)c2c1 [AMLEXANOX] | – | – | – | EC50 [4]: 4000 nM
3 | N#Cc1cc2ccccc2oc1=O | – | – | – | EC50 [3]: Not Active
4 | N#Cc1cc(NC(=O)C(=O)O)c(Cl)c(NC(=O)C(=O)O)c1 [LODOXAMIDE] | – | – | – | EC50 [4]: 4000 nM
5 | O=c1oc2c([N+](=O)[O-])cc(Br)cc2cc1-c1nnn[nH]1 | 330 nM | inactive | 330 nM | –
6 | O=c1oc2cc(O)c(Br)cc2cc1-c1nnn[nH]1 | 483 nM | inactive | 710 nM | –
7 | O=c1oc2c(Br)cc(Br)cc2cc1-c1nnn[nH]1 | 380 nM | inactive | 930 nM | EC50 [5]: 7050 nM; Efficacy [6]: 81.3%
8 | O=C(O)c1cc(=O)c2c(OCC(O)COc3cccc4oc(C(=O)O)cc(=O)c34)cccc2o1 [CROMOLYN] | – | – | – | EC50 [4]: 7000 nM; EC50 [7]: 52 nM
9 | COc1c(Br)cc2cc(C#N)c(=O)oc2c1[N+](=O)[O-] | 1690 nM | inactive | 2910 nM | –
10 | O=C(O)c1cc2cc(Br)cc(Br)c2oc1=O | 1080 nM | inactive | 1750 nM | –
11 | O=C(O)c1cc2cc(Br)c(O)c([N+](=O)[O-])c2oc1=O | 31 nM | inactive | 51 nM | EC50 [5]: 479 nM; Efficacy [6]: 111%
12 | O=C(O)c1cc2cc(Br)ccc2oc1=O | 11300 nM | inactive | 10800 nM | –
13 | O=c1oc2c(Br)c(O)c(Br)cc2cc1-c1nnn[nH]1 | 23 nM | inactive | 68 nM | EC50 ([3]; read-out: pEC50 (converted)): 66.7 nM; EC50 [5]: 1540 nM; Efficacy [6]: 126%
14 | O=C(O)c1cc2cc(Br)c(O)cc2oc1=O | 3760 nM | inactive | 4340 nM | –
15 | N#Cc1cc2cc(Br)cc([N+](=O)[O-])c2oc1=O | 650 nM | inactive | 700 nM | –
16 | N#Cc1cc2cc(Br)cc(Br)c2oc1=O | 14900 nM | inactive | 17700 nM | –
17 | O=C(O)c1cc2cc(Br)c(O)c(Br)c2oc1=O | 56 nM | inactive | 150 nM | EC50 [5]: 3630 nM; Efficacy [6]: 168%

Row | Structure (SMILES) | IC50 [1] | Activity [2] | EC50 ([3]; read-out: EC50) | further results
18 | N#Cc1cc2cc(Br)c(O)c(Br)c2oc1=O | 2890 nM | inactive | 2330 nM | –
19 | N#Cc1cc2cc(Cl)cc(Cl)c2oc1=O | 8610 nM | inactive | 8610 nM | –
20 | O=C(O)c1cc2cc(Cl)cc(Cl)c2oc1=O | 2300 nM | inactive | 2020 nM | –
21 | CCCOc1ccccc1-c1nc2[nH]nnc2c(=O)[nH]1 | – | – | – | Efficacy [6]: 100%
22 | O=C(O)c1cc2cc(Br)cc([N+](=O)[O-])c2oc1=O | 3750 nM | inactive | 4270 nM | –
23 | N#Cc1cc2cc(Br)c(O)cc2oc1=O | 9330 nM | inactive | 9270 nM | –
24 | O=C(O)c1cc2ccccc2oc1=O [COUMARIN-3-CARBOXYLIC ACID] | 100000 nM | inactive | 92300 nM | –
25 | COc1c(Br)cc2cc(C#N)c(=O)oc2c1Br | 590 nM | inactive | 8220 nM | –
26 | O=C(O)c1cc2cc(Cl)ccc2oc1=O | 13200 nM | inactive | 13500 nM | –
27 | COc1c(Br)cc2cc(C(=O)O)c(=O)oc2c1Br | 750 nM | inactive | 890 nM | –
28 | COc1c(Br)cc2cc(-c3nnn[nH]3)c(=O)oc2c1Br | 460 nM | inactive | 1410 nM | EC50 [5]: 14100 nM; Efficacy [6]: 86.4%
29 | N#Cc1cc2cc(Cl)ccc2oc1=O | 21400 nM | inactive | 21400 nM | –
30 | O=c1oc2c([N+](=O)[O-])c(O)c([N+](=O)[O-])cc2cc1-c1nnn[nH]1 | 13 nM | inactive | 14 nM | EC50 [5]: 288 nM; Efficacy [6]: 107%
31 | COc1cc2oc(=O)c(-c3nnn[nH]3)cc2cc1Br | 14100 nM | inactive | 14800 nM | –
32 | O=c1oc2ccccc2cc1-c1nn[nH]n1 | 5080 nM | inactive | 6760 nM | –
33 | O=c1oc2c([N+](=O)[O-])c(O)c(Br)cc2cc1-c1nnn[nH]1 | 8.6 nM | inactive | 5.8 nM | Activity [1]: Dose-dependent effect; Activity [8]: inactive; Activity [9]: inactive; Activity [10]: inactive; Activity [11]: inactive; Activity [12]: inactive; EC50 [5]: 197 nM; Efficacy [6]: 104%
